# T cruzi growth-1: T. cruzi intracellular proliferation inhibitors, primary screen, cell-based, beta-gal Tulahuen parasites, NIH3T3 host, luminescence | AID 624255, 2012 | inhibition, % at 8.34 µM | T. cruzi beta-gal in NIH3T3, GalScreen luminescence, 90 h | 77,000 compounds, 5.9% hits;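 active = mean inhibition above about 93%, with at least 55% of replicates each passing it, limit read from the data, passing the limit was not always enough; inconclusive = only one of those two conditions holds; inactive = neither condition holds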
# IDH1 R132H inh: inhibitors of IDH1 R132H reductase, primary screen, biochemical, plate reader, single point; Isocitrate dehydrogenase [NADP] cytoplasmic (Homo sapiens), O75874; diaphorase/resazurin fluorescence, 60 min; inhibition, % at 10 µM; 70,000 compounds, 0.18% hits; AID 624101, 2012; in the data active = inhibition above about 34%; inconclusive = no clear call, values can overlap the other calls; inactive = below about 11%;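 also: 0% = DMSO and 100% = no enzyme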
# GASC1 inh: inhibitors of GASC-1 (KDM4C) histone demethylase, primary screen, biochemical, single concentration HTS; AID 720574, 2013; Lysine-specific demethylase 4C (Homo sapiens), Q9H3R0; 96,000 compounds, 0.15% hits; GST-KDM4C 2-372, H3K9me3 peptide, LANCE TR-FRET; inhibition, % at 12.5 µM;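 active = mean replicate inhibition above about 25%, with at least 55% of replicates also reaching it, limit read from the data, passing the limit was not always enough; inconclusive = only one of those two conditions met; inactive = neither condition met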
# Target sequence (Q9H3R0 2-372 limits assumed): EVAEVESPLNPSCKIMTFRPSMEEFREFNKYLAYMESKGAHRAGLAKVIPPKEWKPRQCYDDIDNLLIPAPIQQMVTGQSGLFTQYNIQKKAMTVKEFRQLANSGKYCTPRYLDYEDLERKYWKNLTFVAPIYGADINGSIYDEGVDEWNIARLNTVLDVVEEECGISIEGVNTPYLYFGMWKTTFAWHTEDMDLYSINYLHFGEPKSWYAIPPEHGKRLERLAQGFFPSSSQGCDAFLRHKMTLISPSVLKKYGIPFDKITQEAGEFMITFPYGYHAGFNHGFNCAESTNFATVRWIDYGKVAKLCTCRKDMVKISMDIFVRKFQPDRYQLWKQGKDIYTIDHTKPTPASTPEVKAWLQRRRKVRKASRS
#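 System: N-terminal GST-fused human GASC-1 (KDM4C) fragment, residues 2-372; amount: enzyme final amount 10 nM; incubation: reaction 30 min RT, detection step 1 h RT; medium: HEPES buffer, pH 7.5, plus ascorbate; technique: LANCE TR-FRET, Eu antibody, ULight-streptavidin, EDTA, ex 340 nm, em 618/671 nm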
# Pf Dd2 growth: P. falciparum Dd2 growth inhibitors, primary screen, SYBR Green fluorescence, single dose replicates; 72 h; stronger effect = lower value; activity change, % at 10 µM; 94,000 compounds, 2.3% hits; in the data active = activity change below about -80%; inconclusive = no clear call, values can overlap the other calls
# T cruzi growth-2: T. cruzi intracellular proliferation inhibitors, confirmation, cell-based, NIH3T3 host, beta-gal parasite, luminescence, cherry-pick. shares compounds with T cruzi growth-1. T. cruzi beta-gal in NIH3T3, GalScreen luminescence, 90 h. inhibition, % at 8.35 µM. 5,600 compounds, 72% hits. AID 651739, 2012;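 active = mean replicate inhibition above about 95% and at least 55% of replicates individually reaching it, limit read from the data; inconclusive = only one of the two criteria is met; inactive = neither criterion is met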
# T cruzi growth-3: inhibitors of intracellular T. cruzi replication, confirmation, NIH3T3 host cells, beta-gal parasites, cherry-pick, set 2; inhibition, % at 2.09 µM; shares compounds with T cruzi growth-1; 5,600 compounds, 21% hits; AID 651740, 2012; T. cruzi beta-gal in NIH3T3, GalScreen luminescence, 90 h;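 active = mean inhibition above about 95%, with at least 55% of replicates also reaching it, limit read from the data; inconclusive = meets just one of the two conditions; inactive = meets neither condition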;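 also: plate controls were neutral control median for no effect and positive control median for full effect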
# 3T3 cytotox: cytotoxicity in mouse NIH/3T3 fibroblasts, confirmation, cytotoxicity control for T. cruzi proliferation inhibitor project, cell-based, cherry-pick, single point | shares compounds with T cruzi growth-1 | NIH/3T3 viability, CellTiter-Glo ATP luminescence, 90 h | cytotoxicity (signal decrease), % at 8.35 µM | 5,600 compounds, 14% hits;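 active = mean signal decrease across replicates above about 35% based on untreated-well scatter, with enough replicates individually passing, limit read from the data; inconclusive = no rule stated though some were filed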;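 also: 0% = median of neutral control wells and 100% = median of positive control wells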
# NIH3T3 tox 2: NIH/3T3 fibroblast cytotoxicity, confirmation, cytotoxicity control, cell-based, cherry-pick, single point, set 2. shares compounds with T cruzi growth-1. NIH/3T3 viability, CellTiter-Glo ATP luminescence, 90 h. inhibition, % at 24.9 µM. 5,600 compounds, 56% hits;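 active = mean loss of cell viability signal at or above a set limit, and enough replicates individually reaching it; inconclusive = meets only the mean limit or only the replicate share; inactive = meets neither condition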;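 also: 0% = median of neutral control wells and 100% = median of positive control wells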
# * = called active by the depositor; ? = inconclusive; . = no result given. Hits are enriched below; roughly 5.8% of the tested compounds scored in any of these assays.
SMILES,T cruzi growth-1,IDH1 R132H inh,GASC1 inh,Pf Dd2 growth,T cruzi growth-2,T cruzi growth-3,3T3 cytotox,NIH3T3 tox 2
Cc1ccc(-c2nnc(SCC(=O)Nc3ccc(Br)c(C)c3)n2C)cc1,.,0,.,.,.,.,.,.
O=C(CSc1nnc(-c2ccc(Br)cc2)o1)Nc1cccc(C(=O)N2CCOCC2)c1,.,0,.,.,.,.,.,.
C[C@@H](O)C#Cc1ccc([C@@H]2[C@H]3CN(S(=O)(=O)Cc4ccccc4)CCCCN3[C@H]2CO)cc1,48,.,0,-5,.,.,.,.
O=C(NC[C@@H]1[C@@H](c2ccccc2)[C@@H](CO)N1C(=O)Cc1cccnc1)C1CC1,100*,.,1,-54,-35,-65,-15,-8
COc1ccc(NC(=O)CN(c2ccc(F)c(Cl)c2)S(C)(=O)=O)cc1Cl,.,0,.,.,.,.,.,.
CCN1[C@H](C(=O)NCc2ccc(F)cc2)[C@@H](CO)[C@@H]2Cn3c(ccc(-c4ccccc4OC)c3=O)[C@@H]21,104*,.,1,.,69,18,17,3
O=C(c1ccncc1)N1CCCCN2[C@@H](CO)[C@H](c3ccc(C#Cc4ccccn4)cc3)[C@@H]2C1,105*,.,1,-4,?,15,2,3
COc1ccc(-c2ccc3n(c2=O)C[C@H]2[C@H](CO)[C@@H](C(=O)N(C)C)N(CC4CC4)[C@@H]32)cc1,103*,.,17,-2,-33,13,1,7
COc1ccc(S(=O)(=O)N2C[C@H](O)COC[C@@H]3O[C@@H](CC(=O)NCc4ccc(Cl)c(Cl)c4)CC[C@H]32)cc1,109*,.,-1,-12,101*,-36,-2,62*
CCCN(C)C[C@H]1OCCCC[C@@H](C)Oc2ccc(NC(=O)c3ccncc3)cc2C(=O)N([C@H](C)CO)C[C@@H]1C,64,0,4,-19,.,.,.,.
CCC(=O)N1CC[C@@H]2[C@H]1c1cc(C#Cc3cccc(F)c3)ccc1N(C)[C@H]2CO,101,.,0,-48,.,.,.,.
C[C@H]1CN([C@@H](C)CO)C(=O)c2cccc(NC(=O)Nc3ccc(C(F)(F)F)cc3)c2O[C@H]1CN(C)Cc1ccc(Cl)c(Cl)c1,?,.,-2,-32,98*,105*,13,103*
COc1cccc(-c2ccc([C@@H]3[C@H](CO)N4CCCCN(C(=O)c5ccc6c(c5)OCO6)C[C@@H]34)cc2)c1,98*,.,-1,-36,107*,44,25,103*
C[C@@H]1CN([C@H](C)CO)C(=O)c2cc(C#Cc3ccc(F)cc3)cnc2O[C@H]1CN(C)C(=O)Nc1ccc(F)cc1,8,0,-2,-23,.,.,.,.
CS(=O)(=O)N(CC(=O)Nc1ccc(Br)c(Cl)c1)c1cccc([N+](=O)[O-])c1,.,0,.,.,.,.,.,.
C[C@H](CO)N1C[C@H](C)[C@H](CN(C)C(=O)Nc2ccc3c(c2)OCO3)Oc2cc(C#Cc3cccnc3)ccc2S1(=O)=O,101*,-10,-2,?,48,-12,-3,8
C[C@@H]1CCCCO[C@@H](CN(C)C(=O)Nc2cccc3ccccc23)[C@H](C)CN([C@@H](C)CO)C(=O)c2cc(NC(=O)c3ccncc3)ccc2O1,32,0,-1,-73,.,.,.,.
COc1ccc(C)cc1S(=O)(=O)N1CCC(C(=O)Nc2cc([N+](=O)[O-])ccc2C)CC1,.,0,.,.,.,.,.,.
C[C@H](CO)N1C[C@H](C)[C@H](CN(C)C(=O)Nc2ccccc2)Oc2ncc(C#Cc3ccc(C(F)(F)F)cc3)cc2C1=O,117*,0,.,-35,108*,?,16,105*
COc1ccc(C(=O)CSc2nnc(-c3ccc([N+](=O)[O-])cc3)o2)cc1,.,0,.,.,.,.,.,.
COc1ccc(Cl)cc1NC(=O)CSc1nnc(-c2ccccc2)n1-c1ccc(C)cc1,.,0,.,.,.,.,.,.
COc1cccc(S(=O)(=O)Nc2ccc3c(c2)[C@@H]2C[C@H](CC(=O)O)O[C@@H](CO)[C@@H]2O3)c1,16,0,-1,-14,.,.,.,.
C[C@H](CO)N1C[C@H](C)[C@@H](CN(C)C)Oc2cc(C#Cc3ccccn3)ccc2S1(=O)=O,.,-1,-1,24,.,.,.,.
COc1ccc(S(=O)(=O)N(C)C[C@@H]2OCCCC[C@H](C)Oc3ccc(NC(=O)Nc4ccc5c(c4)OCO5)cc3C(=O)N([C@H](C)CO)C[C@@H]2C)cc1,103*,.,1,-81*,107*,90,10,10
CCc1cnc(N2[C@H](C#N)[C@H](c3ccccc3)[C@H]2CO)s1,-7,.,-1,26,.,.,.,.
SMILES,T cruzi growth-1,IDH1 R132H inh,GASC1 inh,Pf Dd2 growth,T cruzi growth-2,T cruzi growth-3,3T3 cytotox,NIH3T3 tox 2
C[C@H](CO)N1C[C@H](C)[C@H](CN(C)S(=O)(=O)c2ccc(Cl)cc2)OCCCC[C@H](C)Oc2ccc(NS(=O)(=O)c3ccc(F)cc3)cc2C1=O,106,-2,0,-32,.,.,.,.
CNC[C@@H]1Oc2cc(C#Cc3ccccc3)ccc2S(=O)(=O)N([C@@H](C)CO)C[C@H]1C,.,-1,-2,-70,.,.,.,.
CC(C)NC(=O)N1CCCCN2[C@H](CO)[C@@H](c3ccc(C#Cc4ccccc4)cc3)[C@H]2C1,103*,.,-2,-2,101*,72,23,102*
O=C(C[C@H]1CC[C@@H](NC(=O)Nc2cc(F)ccc2F)[C@H](CO)O1)Nc1ccc(-c2ccccc2)cc1,132*,0,-2,-7,106*,75,23,32*
CN(C)c1ccc2c(c1)[C@H]1C[C@H](CC(=O)NCc3ccc(-c4ccccc4)cc3)O[C@H](CO)[C@H]1O2,.,.,3,-45,.,.,.,.
C[C@@H]1CCCCO[C@H](CN(C)Cc2ccccc2)[C@H](C)CN([C@@H](C)CO)C(=O)c2cc(NS(=O)(=O)c3ccc(Cl)cc3)ccc2O1,102*,0,-2,-35,92,88,28,103*

# High-throughput results (PubChem BioAssay)
